# DNMT1 block: human DNMT1 methyltransferase inhibitors, primary screen, biochemical, molecular beacon, fluorescence, HinP1I cleavage, uHTS | DNA (cytosine-5)-methyltransferase 1 (Homo sapiens), P26358 | inhibition (reported as % activation of signal), % at 10 µM | actives 0.83% (n = 360,000) | AID 588458, 2011
# HCV NS3 hel inh: inhibitors of HCV NS3 helicase, primary screen, biochemical, Cy5 molecular beacon fluorescence; Hepatitis C virus NS3 helicase; NS3 helicase DNA unwinding; inhibition, % at 10.9 µM; actives 0.56% (n = 290,000); AID 1800, 2009;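 active = inhibition above the mean of all tested compounds plus 3 SD, set per campaign, cut at about 35% in these data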
#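 System: NS3 helicase fragment of HCV / Schedule: 1 h at 25 °C / Control set: DMSO alone as 0% and 110 µM thioflavine S as 100% / Reagent: Cy5/quencher beacon DNA duplex and ATP to start / Technique: Cy5 fluorescence / Replication: singlicate / Evaluation: % inhibition of end-to-start signal ratio versus controls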
# CASP6 VEID inh: human caspase-6 inhibitors, primary screen, biochemical, VEID-R110 fluorescence, single point, set 2. actives 0.53% (n = 350,000). purified caspase-6, Z-VEID-R110 cleavage fluorescence. inhibition, % at 12.5 µM. P55212;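 active = mean inhibition across replicates at least about 35%, with every replicate also reaching that limit, limit read from the data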
# Target sequence (P55212 24-179 limits assumed): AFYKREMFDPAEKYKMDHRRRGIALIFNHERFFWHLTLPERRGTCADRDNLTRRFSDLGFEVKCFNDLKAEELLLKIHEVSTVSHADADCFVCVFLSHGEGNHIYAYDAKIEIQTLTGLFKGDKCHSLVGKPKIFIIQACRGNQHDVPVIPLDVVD
# Target sequence (P55212 194-293 limits assumed): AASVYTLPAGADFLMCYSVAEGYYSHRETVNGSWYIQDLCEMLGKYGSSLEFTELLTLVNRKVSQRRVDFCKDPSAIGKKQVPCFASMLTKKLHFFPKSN
# NSD2 HMT inh: NSD2 histone methyltransferase inhibitors, primary screen, biochemical, AlphaScreen, single concentration, set 2; Histone-lysine N-methyltransferase NSD2 (Homo sapiens), O96028; NSD2 peptide methylation, 120 min; inhibition, % at 12.5 µM; actives 0.54% (n = 310,000); AID 743445, 2014
# NS3 hel confirm: HCV NS3 helicase inhibitors, retest, confirmation, biochemical, Cy5 molecular beacon fluorescence, triplicate; actives 31% (n = 1,600); AID 1943, 2009; NS3 helicase DNA unwinding; inhibition, % at 10.9 µM; shares compounds with HCV NS3 hel inh;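 active = inhibition above the mean of all tested compounds plus 3 SD, cutoff set per campaign, cut at about 36% in these data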
# FID counter trip: compounds displacing fluorescent DNA intercalator, artefact control for HCV NS3 helicase inhibitor project, biochemical, FID fluorescence, triplicate | shares compounds with HCV NS3 hel inh | AID 1945, 2009 | DNA fluorescent intercalator displacement | inhibition, % at 7.9 µM | actives 4% (n = 1,600); in the data active = inhibition above about 37%;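 note: higher means more displacement of ethidium bromide from the DNA hairpin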
# DNA FID DR: compounds displacing fluorescent intercalator from DNA, dose response, counter-screen for HCV NS3 helicase inhibitor project, biochemical, fluorescence. AID 2172, 2009. 120 tested, under 10 active. IC50, µM. shares compounds with HCV NS3 hel inh. fluorescent intercalator displacement from DNA; call rule not given here
# Numbers stand for hits; i = inactive; nt = no result given. The list is not random: actives were taken first. Their share in the collection is about 1.5%. Cut-off read from the data, not from the text of the source, unless noted: active = inhibition above about 50%; inactive = the rest.
SMILES,DNMT1 block,HCV NS3 hel inh,CASP6 VEID inh,NSD2 HMT inh,NS3 hel confirm,FID counter trip,others
Cc1noc(C)c1S(=O)(=O)Nc1ccc2c(c1)C(=O)N([C@H](C)CO)C[C@@H](C)[C@H](CN(C)S(=O)(=O)c1ccccc1)O2,nt,nt,i,nt,nt,nt,
CCc1nnc(NS(=O)(=O)c2ccc(NC(=S)NC(=O)c3ccc(Br)cc3)cc2)s1,i,57.8,i,i,48.9,i,
Oc1ccc(/C=N/N(Cc2ccccc2)c2ccccc2)c(O)c1O,i,71,i,i,i,i,
COc1ccc(-c2nc3c(c(SCC(=O)Nc4cccc(O)c4)n2)Cc2c(CO)cnc(C)c2O3)cc1,i,69.5,i,i,i,i,
Cc1cc(C)cc(NC(=O)C2CCN(S(=O)(=O)c3ccc4c(c3)NC(=O)C(C)S4)CC2)c1 (stereo not drawn),i,42.9,i,i,i,i,
Cc1cc(-c2csc(NC(=O)c3cc4ccccc4o3)n2)c(C)n1C,i,49.6,nt,i,i,i,
COc1cc(/C=C2\SC(=Nc3ccccc3)NC2=O)cc(Cl)c1O,i,i,i,i,nt,nt,
Cc1c(CC(=O)NCC(=O)O)c(=O)oc2cc3occ(-c4ccccc4)c3cc12,i,38,i,i,51,i,
COc1cc(/C=N/NC(=O)c2nonc2N)cc(OC)c1OC,i,39.4,i,i,i,i,
CC(C)NC(=O)CSc1nc(N)c(NC(=O)c2ccccc2F)c(=O)[nH]1,i,65,i,i,i,i,
CO[C@@H]1CN(C)C(=O)c2cc(NC(=O)NC(C)C)ccc2OC[C@@H](C)N(S(C)(=O)=O)C[C@@H]1C,nt,nt,i,nt,nt,nt,
COc1cccc(-c2ccc3c(c2)O[C@@H](CN(C)Cc2ccncc2)[C@@H](C)CN([C@H](C)CO)S3(=O)=O)c1,nt,nt,i,nt,nt,nt,
C[C@H](CO)N1C[C@H](C)[C@@H](CN(C)C(=O)CN(C)C)Oc2cc(-c3cccnc3)ccc2S1(=O)=O,nt,nt,i,nt,nt,nt,
Nc1ccc(C(CC(=O)O)n2cccc2)cc1 (stereo not drawn),i,52.0,i,i,i,i,
Oc1c(Cl)cc(CN2CCCCC2)c2cccnc12,i,36.6,nt,nt,i,i,
CCCn1c(C(C)Nc2nc(-c3ccc(Cl)c([N+](=O)[O-])c3)cs2)nc2cc(Cl)c(N3CCCCC3)cc21 (stereo not drawn),i,92,nt,nt,i,i,
CC1CC(C)CN(C(=O)COC(=O)c2ccc([N+](=O)[O-])o2)C1 (stereo not drawn),i,nt,i,i,nt,nt,
CN1CCN(C(c2ccc(Br)cc2)c2cc(Cl)c3cccnc3c2O)CC1 (stereo not drawn),i,40.0,i,i,i,74.2,
Cc1ccc2nc(N3C(=O)C(O)=C(C(=O)c4ccc(C)o4)C3c3cccc(O)c3)sc2c1 (stereo not drawn),i,43.8,i,i,106.2,i,
CC1CCCC2(C1)NC(=S)c1c(sc3c1CCCC3)N2 (stereo not drawn),i,36,nt,i,i,i,
CC1=CC(C)(C)Nc2ccc(OC(=O)CN3C(=O)c4cccc5cccc(c45)C3=O)cc21,i,39.4,nt,i,i,i,
C[C@@H]1CN([C@H](C)CO)S(=O)(=O)c2ccc(C#CC3CCCC3)cc2O[C@@H]1CN(C)C(=O)Nc1cc(F)ccc1F,nt,nt,i,nt,nt,nt,
CCOc1ccc(/C(O)=C2/C(=O)C(=O)N(c3nc(C)c(C)s3)C2c2ccco2)cc1 (stereo not drawn),i,50.9,nt,i,54.7,i,DNA FID DR=i
CCOCCCNC(=O)c1ccccc1Br,i,i,nt,i,nt,nt,
CC(C)c1ccc(C(C)NC(=S)NC2CCCCC2)cc1 (stereo not drawn),i,i,i,i,nt,nt,
SMILES,DNMT1 block,HCV NS3 hel inh,CASP6 VEID inh,NSD2 HMT inh,NS3 hel confirm,FID counter trip,others
O=C(O)Cc1ccc(N=Nc2c(O)c(C(=O)O)cc3ccccc23)cc1,61,42,40,i,64,i,
O=C(CN1CCOCC1)N[C@H]1CC[C@H](CCNC(=O)C2CCCCC2)O[C@H]1CO,nt,nt,i,nt,nt,nt,
C[C@H](NC(=O)C[C@@H]1CC[C@H]2[C@@H](COC[C@@H](O)CN2C(=O)Nc2ccccc2)O1)c1ccccc1,nt,nt,i,nt,nt,nt,
COc1ccc(CC(=O)NN2C(=O)c3ccccc3C2=O)cc1,i,i,nt,i,nt,nt,
Cc1ccc(N2C(=O)CC(N(O)C3CC(=O)N(c4ccc(C)cc4)C3=O)C2=O)cc1 (stereo not drawn),i,37.5,nt,i,i,i,
COc1ccc(C)cc1NCc1cc(=O)oc2cc(-c3ccccc3)c(O)cc12,i,49.3,nt,i,i,i,
CCOC(=O)c1cnc2c(C)cc(C)cc2c1NCCCN1CCOCC1,i,41.3,i,i,i,77.5,
CO/N=C/c1ccc(N2CCN(C(=O)c3ccc(F)cc3)CC2)c([N+](=O)[O-])c1,i,40.5,nt,i,i,i,
Cc1ccc2nc(Cl)c(C3CC(c4ccco4)=NN3C(=O)CCCC(=O)O)cc2c1 (stereo not drawn),i,i,i,i,nt,nt,
CCCN1C(=O)C(NC(C)=O)c2ccccc21 (stereo not drawn),i,i,nt,i,nt,nt,
Cc1cccn2c(=O)c3cc(C#N)c(=NC(=O)c4ccccc4)n(Cc4ccco4)c3nc12,i,nt,i,i,nt,nt,
O=c1[nH]c(/C=C\c2cccc(Cl)c2)nc(O)c1[N+](=O)[O-],i,36.5,i,i,i,i,
CCC(C(=O)O)n1nnc(-c2ccc(-c3ccc(OC)cc3)cc2)n1 (stereo not drawn),i,39.2,nt,i,61.6,i,DNA FID DR=i
C[C@H](CO)N1C[C@H](C)[C@H](CN(C)C)Oc2cc(C#CC3CCCCC3)ccc2S1(=O)=O,nt,nt,i,nt,nt,nt,
O=C(NCC1CC1)[C@@H]1N[C@@H]2c3ccc(C4=CCCCC4)c(=O)n3C[C@@H]2[C@H]1CO,nt,nt,i,nt,nt,nt,
CCOC(=O)/C(C(C)=O)=C1\OC(=O)c2ccccc21,i,44.4,nt,i,i,i,
Cc1noc(C)c1NC(=O)NCC[C@@H]1CC[C@H](NC(=O)c2ccccc2)[C@H](CO)O1,nt,nt,i,nt,nt,nt,
C[C@H]1CN([C@@H](C)CO)S(=O)(=O)c2ccc(C3=CCCC3)cc2O[C@@H]1CN(C)C(=O)c1ccncc1,nt,nt,i,nt,nt,nt,
CCOC(=O)C1=C(C)N=c2s/c(=C/c3ccccc3)c(=O)n2C1c1ccc(OC)c(OC)c1 (stereo not drawn),i,i,nt,i,nt,nt,
O=C(NCC[C@@H]1CC[C@H](NS(=O)(=O)c2ccc(F)cc2)[C@H](CO)O1)c1ccccc1F,nt,nt,i,nt,nt,nt,
O=C(Nc1cccc(NC(=O)c2ccc(Br)o2)n1)c1ccc(Br)o1,i,i,nt,i,nt,nt,
